ChEMBL document CHEMBL1139827, “Synthesis and pharmacological profile of serofendic acids A and B” (Bioorg Med Chem, 2007)
Activity calls are given as the source filed them. No cut-off for these calls is given here.

Columns and labels:
[1] = AUC in Sprague-Dawley rat at 1 mg/kg, iv; assay type: ADME, organism-based; design: dose 1 mg/kg, route intravenous; conditions: plasma
Summary of the method: (§1)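 Fasted SD rats (n = 3, 290–260 g) given 1 mg/kg iv, dosing solution 1 mg/ml in 30% DMSO/5% glucose. Blood sampled at 0.25, 0.5, 1, 2, 4, 6 and 8 h. Plasma (0.1 ml) mixed with MeOH/HClO4 (500:1, 0.2 ml), centrifuged 12,000 rpm for 5 min and filtered. Plasma PK parameters derived from these samples.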

[2] = Half life in Sprague-Dawley rat at 1 mg/kg, iv; assay type: ADME, organism-based; design: dose 1 mg/kg, route intravenous; conditions: in vivo; summary of the method: as §1
Cerebral cortex [3] = test: Protective effect against glutamate-induced neurotoxicity in fetal rat cerebral cortex after 24 hrs; assay type: functional, tissue-based
Summary of the method: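 Wistar fetal rat cortical neurons (E17–19) grown on polyethyleneimine-coated coverslips, 10 µM cytosine arabinoside added from day 6, used at 11–15 DIV. Exposed to 500 µM Glu for 10 min; compound present 1 h before, during and 24 h after. Viability by trypan blue exclusion, >200 cells per coverslip, five coverslips, mean ± SEM.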

[4] = Volume of distribution at steady state in Sprague-Dawley rat at 1 mg/kg, iv; assay type: ADME, organism-based; design: dose 1 mg/kg, route intravenous; conditions: in vivo, read-out: Vdss; summary of the method: as §1
[5] = Total clearance in Sprague-Dawley rat at 1 mg/kg, iv; assay type: ADME, organism-based; design: dose 1 mg/kg, route intravenous; conditions: in vivo; summary of the method: as §1
Cerebral cortex [6] = test: Protective effect against glutamate-induced neurotoxicity in fetal rat cerebral cortex at 1 uM after 24 hrs; assay type: functional, tissue-based
Summary of the method: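 Primary cortical neurons from fetal Wistar rats (17–19 days gestation), used after 11–15 days in vitro; cytosine arabinoside 10 µM added at day 6. Compound present 1 h before, during and 24 h after 10 min exposure to 500 µM Glu. Viability by trypan blue exclusion (>200 cells/coverslip, five coverslips), % unstained cells; means ± SEM.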

[7] = Ratio of drug level in brain to plasma in Sprague-Dawley rat at 1 mg/kg, iv after 0.5 hr; assay type: ADME, organism-based; design: dose 1 mg/kg, route intravenous; conditions: read-out: BPR
Summary of the method: (§2)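 SD rats (n = 3, fasted) given 1 mg/kg iv in 30% DMSO/5% glucose. Brain and blood taken at 0.5 and 2 h. Brain homogenized (20% saline). Brain homogenate or plasma (0.1 ml) treated with MeOH/HClO4 (500:1, 0.2 ml), centrifuged 12,000 rpm for 5 min, filtered. Brain-to-plasma concentration ratio calculated.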

[8] = Ratio of drug level in brain to plasma in Sprague-Dawley rat at 1 mg/kg, iv after 2 hrs; assay type: ADME, organism-based; design: dose 1 mg/kg, route intravenous; conditions: read-out: BPR; summary of the method: as §2
[9] = Oral bioavailability in Sprague-Dawley rat at 5 mg/kg; assay type: ADME, organism-based; conditions: in vivo
Summary of the method: (§3)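 Fasted SD rats (n = 3) dosed orally at 5 mg/kg, 1 mg/ml in 0.5% methyl cellulose. Plasma sampled at 0.25, 0.5, 1, 2, 4, 6 and 8 h. Plasma (0.1 ml) deproteinized with MeOH/HClO4 (500:1, 0.2 ml), spun 12,000 rpm for 5 min, filtered. Bioavailability set against the 1 mg/kg iv dosing.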

[10] = Tmax in Sprague-Dawley rat at 5 mg/kg, po; assay type: ADME, organism-based; design: dose 5 mg/kg, route oral; conditions: in vivo; summary of the method: as §3
[11] = Half life in Sprague-Dawley rat at 5 mg/kg, po; assay type: ADME, organism-based; design: dose 5 mg/kg, route oral; conditions: in vivo; summary of the method: as §3
[12] = Cmax in Sprague-Dawley rat at 5 mg/kg, po; assay type: ADME, organism-based; design: dose 5 mg/kg, route oral; conditions: in vivo; summary of the method: as §3
[13] = AUC in Sprague-Dawley rat at 5 mg/kg, po; assay type: ADME, organism-based; design: dose 5 mg/kg, route oral; conditions: plasma; summary of the method: as §3

Row | SMILES | AUC [1] [ng·h/mL] | half-life [2] [min] | Activity (Cerebral cortex [3]) | Vd [4] [L/kg] | clearance [5] [mL/min/kg] | Activity (Cerebral cortex [6]) | Kp at 0.5 h [7] | Kp at 2 h [8] | bioavailability [9] [%] | Tmax [10] [min] | half-life [11] [min] | Cmax [12] [ng/mL] | AUC [13] [ng·h/mL]
1 | C[S@+]([O-])C[C@H]1[C@H]2CC[C@@]3(CC[C@H]4[C@@](C)(CCC[C@]4(C)C(=O)O)[C@@H]3C2)[C@@H]1O [SEROFENDIC ACID A] | 1950 | 28.8 | Active | 0.33 | 8.67 |  |  |  |  |  |  |  | 
2 | C[C@]12N[C@H](Cc3ccccc31)c1ccccc12 |  |  |  |  |  | Active |  |  |  |  |  |  | 
3 | COC(=O)[C@@]1(C)CCC[C@@]2(C)[C@@H]3C[C@@H]4CC[C@@]3(CC[C@@H]21)[C@H](O)[C@H]4C[S+](C)[O-] (stereo partly drawn) [SEROFENDIC ACID METHYLESTER] | 1440 | 33 |  | 0.57 | 14.7 |  | 2.2 | 2.21 |  |  |  |  | 
4 | C[S@@+]([O-])C[C@H]1[C@H]2CC[C@@]3(CC[C@H]4[C@@](C)(CCC[C@]4(C)C(=O)O)[C@@H]3C2)[C@@H]1O [SEROFENDIC ACID B] | 2780 | 39 | Active | 0.33 | 6 |  | 0.021 |  | 41 | 19.8 | 234 | 2050 | 5640
